In the EternaBench riboswitch data:

Tested on: MS2 coat protein
Assay: apparent Kd, MS2 coat protein; higher = weaker binding; RNA-MaP array; FMN 200 µM where present
Summary of the method: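 Each design was made on Illumina sequencing-chip clusters by stalled E. coli RNA polymerase and titrated with SNAP-549-labelled MS2 coat protein from 0.7 or 1.5 nM, doubling to 3 µM, in the absence and then the presence of constant ligand. The buffer was 100 mM Tris-HCl pH 7.5, 80 mM KCl, 4 mM MgCl2, BSA, DTT, yeast tRNA and Tween-20. The apparent Kd is the median of filtered per-cluster fits of binding curves, with green signal normalised to red-channel RNA signal and control-cluster median Fmax.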

[1] = designed as: ON switch for flavin mononucleotide, no ligand
[2] = ligand present: flavin mononucleotide, designed as: ON switch for flavin mononucleotide
[3] = designed as: OFF switch for flavin mononucleotide, no ligand
[4] = ligand present: flavin mononucleotide, designed as: OFF switch for flavin mononucleotide

Sequence	apparent Kd [1] [nM]	apparent Kd [2] [nM]	apparent Kd [3] [nM]	apparent Kd [4] [nM]
GCAAAGCCUGACAUGAGGAUCACCCAUGUUAGAUUGUUAUGUCAGGAUAUUGUCUAGACCCUAGACAAGAAGGGAUGCUUUGCU	371	26.9	–	–
UUGGACGUCGUAGGAUAUAUAGGAUAUUCCUACAUGAGGAUCACCCAUGUUGACAUGGAAGAAGGACAGAAGGACGAUGUCCAU	27.1	9.75	–	–
GUCAGCUCGUGAGGAUAUACAUCACUGCUUCGGCAGUGUAUUAAGACAACAUGAGGAUCACCCAUGUAGAAGGCACGAGCUGAU	–	–	16.9	20.4
CAUAACUUUUCUCAUGUAAACAUGAGGAUCACCCAUGUAAUGAGAAGGAGGAGGCAGAGAGAAUCCUAGGAUAUCAGAAUUGUU	–	–	6.77	6.43
AGUGACGACGAGGAUAUUCCGGUAGCCUACUAAGAAGAAGGUGUCACAUGAGGAUCACCCAUGUUUAGUUUCGC	–	–	141	68.7
CCUCUUGGGCAAGGAUAUCCUGCGCGGUUCCGGUUCGUGUCUGUCACAUGAGGAUCACCCAUGUGGGAGAAGGUGCCUGCGGUC	–	–	17.9	24.2
AAUAUAAAGCAGAAGGCCUUAUUACAUGAGGAUCACCCAUGUAAUCGUGGGAGGAUAUGCAUGAUACAAGUACGUUUGGUAGGA	8.76	5.22	–	–
GGAUAGGACAGAGGAUAUACGUGCUAGAGAUACUAGCAAAAUGUCCUCACAUGAGGAUCACCCAUGUAGAAGGCUGUCCUAUCG	–	–	7.96	156
CUGGUGUGAGGAUAUCAAAGACCUCGGGAAAGAACCGAGAAUGAGAAGGCACAUGAGGAUCACCCAUGUAACAA	–	–	18.2	30.7
ACAGCGUGAGGAUAUACAUGAGGAUCACCCAUGUGUGGCAGGUUAUCCUGUCAUAAGUGUAGAAGGCACGCUGU	–	–	44.4	93.9
UCACAGUCAGGAUAUUCUGUGUAGGUUGCGCCUCAAGCACUGAAGAAGGGACAUGAGGAUCACCCAUGUUCCUC	–	–	15.5	18.7
AUCAUUCGUGUAGGAUAUGCGUGACGAAGUCAUGCAGAAGGACAUGAGGAUCACCCAUGUCUUUCUCGAGCUGUAGCUCGAGGA	–	–	23.9	156
CCACGUCAGAUUAACAUGAGGAUCACCCAUGUCUUUUGACAUGAGGAUAUGGAUCCUAAUUGGAUCCAGAAGGCAUGGACGUGG	963	96.9	–	–
UUAUUUAGUGUGAGGAUAUGCUGGUCCAUAGAUCAGCAGAAGGCACAUGAGGAUCACCCAUGUAAUAUAUUAAU	–	–	26.5	202
GGUCACGUAGGAUAUACCUGGGCCUCUGAAUUCGGCAAUUUACAUGAGGAUCACCCAUGUAGAAGGACGAUGGC	–	–	120	97.6
AGUCGGAGCAGAGGAUAUUACAUGAGGAUCACCCAUGUAGGUACCAAUAGCUGGAAACAGCAAUGUAAGAAGGCUGCUCCGACA	–	–	259	281
AGUCCACAUGAGGAUCACCCAUGUGAGGAUAUCGAUGUCCCAGGGCGGGUGCGGGACUCGAGAAGGCACUAGGU	–	–	34.5	110
GUAGAGUCAGGAUAUACAAGAUCGAAAGAUCGAAGAUCCAUACAUGAGGAUCACCCAUGUAGAAGGGACUCUAC	–	–	17.1	35.8
UAAAAGCAAGGAUAUACAUGAGGAUCACCCAUGUGAGGCUAAGUCUGCCAUGGCUCAGGUAGAAGGUGCGUCGA	–	–	51.3	241
GGGUACAUCGGAGGAUAUCAUGUAAAUACAUGAGGAUCACCCAUGUCGAUGGAUACAUCGGAGAUUGAGAAGGCCGAUGUACCG	13	5.34	–	–
UAGUCGGUAGAUAAUAAUGAAUACAUGAGGAUCACCCAUGUAUAGGAUAUCGUCAGGAAUACUGACGAGAAGGAUACAUCCGAC	–	–	16.1	18.4

Sequence	apparent Kd [1] [nM]	apparent Kd [2] [nM]	apparent Kd [3] [nM]	apparent Kd [4] [nM]
AUGGUCAUGUUAGGAUAUGACGCGCUGUACGCAUCAGAAGGAACAUGAGGAUCACCCAUGUAUAGAGUAAUGUCGCUUACUCUC	–	–	47.9	187
ACAUGAGGAUCACCCAUGUUUUUUGGGUACUUUUGUUUCUGCAAGGAUAUGCAUUAUUUAUAUACGCAGAAGGUGCAUUACUUC	–	–	573	708
GGUCCACAUGAGGAUCACCCAUGUCAGGAUAUAUACGGCACAAUAAUAAGUGCCGCCCAUAGAAGGGACGCUGG	–	–	15.7	26.1
CCAGAAUAGAAGGAUAUCGUGCUAUAGAGCGGAUGAGAAGGUCUGACAUGAGGAUCACCCAUGUGCACUUCAUG	–	–	103	320
CAUAUCGUAAGAGGAUAUAUGAGUCCUACAUGAGGAUCACCCAUGUAGGUGAUCUAACGAGAUUAGUAGAAGGCUUACGAUAUG	16.2	7.62	–	–
UAAAUCUAGUAAGGAUAUACACGAGAUUCAAGUGUAGAAGGUACUUACAUGAGGAUCACCCAUGUAUACAUGGAUAAUAGAUAU	234	109	–	–
CAGUACUGAGGAUAUACAUGAGGAUCACCCAUGUGUUCCAGCUAGGAAACGAGCAAAAGUAGAAGGCAGUACUG	–	–	21.9	282
AAUGAGCUAGGAUAUACAUGAGGAUCACCCAUGUAAAAUAGGUCAUGGAGGAACCACUGUAGAAGGAGCAGGGC	–	–	45.4	72.1
CAGCACAUGAGGAUCACCCAUGUGCAUCCAUCAUGUGCCGUGCAGGAUAUAGACCGCCGUCCAGUCUAGAAGGGCACCGAUGAC	–	–	159	75.1
GUGUGUUGCGGGCAGGAUAUGUAUUUGAGUACAUGAGGAUCACCCAUGUGCGCCUGUUUCAGGCGACAGAAGGGCCUAUCGCGAC	159	30.9	–	–
UCAUACAUGAGGAUCACCCAUGACAUGAGGAUCACCCAUGUGCAGGAUAUACGUGAUAUAAUAUAGUAGAAGGGCAGACUAUAU	–	–	51.9	57.6
GCGAUAUUGUAAGGAUAUACUCUGUGAUGAAGAGUAGAAGGUACUUACAUGAGGAUCACCCAUGUUUAACGUGAUACUAAUCGC	541	210	–	–
AGUAUGUACGCAGGAUAUACAUGAGGAUCACCCAUGUGGAACAGUGUAGUACUAGUUGAUCCUCAGUAGAAGGGCGGCCGAAUA	–	–	49.3	62.6
GCAUUUGAAGGAUAUGUCUUCGGAAACAUGAGGAUCACCCAUGUAAUACUCAUAUCACGGACAGAAGGUCAGGGUC	–	–	35.1	40.9
AUUAUUAUAUUAUACAUGAGGAUCACCCAUGUUAUAAGUCAUGAGGAUAUGGUUUUGUAGAUUUUCCAGAAGGCAUUUAACUUA	13.3	7.8	–	–
AAUUUAAUACAUGAGGAUCACCCAUGUAAUACUUGUAAGAUCAAGGAUAUCAGCUCGAAUAGAGCUGAGAAGGUGAUCACAUGU	75.9	227	–	–
AGCCGAAGCGCAGGAUAUACAUGUAUACAUGAGGAUCACCCAUGUAGCAACACGUGGUAGUGAUUGUAGAAGGGUGCUCGGCGC	32.8	30	–	–
UGCAGCGUGCACAUGAGGAUCACCCAUGUGCCAGUGGACGCACAGGAUAUGCAAUCGUACGGCUAGCAGAAGGGUGGGUCUCAC	7.37	7	–	–
GGUCGUCACAUUAACAUGAGGAUCACCCAUGUCUCUUGACAUGAGGAUAUGGAUCCUAAUUGGAUCCAGAAGGCAUGGACGACC	1030	96.5	–	–
UAUAUAUAGUAAGGAUAUGUAUUAAUUUUAUUAACAGAAGGUACUGACAUGAGGAUCACCCAUGUUUUAGUGUGGGCAUGUAGA	–	–	84.2	149
ACUGGUCGAGGAUAUGCAAUCGUGCUUCGGCACGUAAGGUCACAUGAGGAUCACCCAUGUAGAAGGCGACCAGU	–	–	17.2	36.4
